Measurements from ChEMBL document CHEMBL1122885, “Imidazo[1,5-a]pyridines: a new class of thromboxane A2 synthetase inhibitors” (J Med Chem, 1985).

Tests used:
[1] = target: T1, Thromboxane-A synthase (Homo sapiens, UniProt P24557); assay: In vitro inhibition of thromboxane A2 synthetase from human platelets.
T1 sequence (P24557 whole entry): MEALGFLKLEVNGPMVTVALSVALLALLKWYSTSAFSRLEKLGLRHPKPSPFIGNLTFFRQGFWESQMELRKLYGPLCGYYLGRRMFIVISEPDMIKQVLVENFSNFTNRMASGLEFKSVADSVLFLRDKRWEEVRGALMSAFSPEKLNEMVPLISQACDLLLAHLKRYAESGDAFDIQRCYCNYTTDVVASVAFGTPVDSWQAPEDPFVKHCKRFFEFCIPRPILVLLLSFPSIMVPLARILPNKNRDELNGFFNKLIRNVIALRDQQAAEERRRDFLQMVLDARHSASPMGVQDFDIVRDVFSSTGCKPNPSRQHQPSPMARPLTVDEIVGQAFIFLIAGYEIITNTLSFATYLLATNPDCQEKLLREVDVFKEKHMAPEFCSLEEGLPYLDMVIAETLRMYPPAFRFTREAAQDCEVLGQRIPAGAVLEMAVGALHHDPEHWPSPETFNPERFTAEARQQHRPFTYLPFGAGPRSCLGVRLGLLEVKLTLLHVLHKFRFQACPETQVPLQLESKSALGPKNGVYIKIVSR
In short: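 Human platelet microsomal Tx synthetase, mixed with solubilized partially purified sheep seminal vesicle PGH2 synthetase to make endoperoxide in situ from [1-14C]arachidonic acid (2 nmol). Buffer 0.1 M Tris-HCl pH 7.5 with tryptophan 5 mM and hemoglobin 0.2 μM; 30 min, 37 °C. PGE2 reduced; TLC, scintillation counting. IC50 read graphically as 50% fall in TxB2/PGF2(α+β) count ratio; mean of ≥2 experiments.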

[2] = Partition coefficient (logP); assay type: physicochemical; conditions: octanol/water
[3] = target: T1, Thromboxane-A synthase; assay: In vitro inhibitory activity against thromboxane A2 synthetase with lysed human platelets as the enzyme source.
In short: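 Crude microsomal Tx synthetase from human platelets plus partially purified sheep seminal vesicle PGH2 synthetase forming endoperoxide in situ from [1-14C]arachidonic acid (4 μM); 0.1 M Tris-HCl pH 7.5, 5 mM tryptophan, 0.2 μM hemoglobin; 30 min, 37 °C. PGE2 reduced to PGF2(α+β); products separated by TLC and counted by scintillation. IC50 read graphically at 50% of control TxB2/PGF2(α+β) count ratio; mean of ≥2 experiments.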

[4] = target: Prostacyclin synthase (Bos taurus); assay: In vitro inhibitory activity against prostacyclin synthetase
[5] = target: Cyclooxygenase (Ovis aries); assay: In vitro inhibitory activity against Prostaglandin G/H synthase

| Structure (SMILES) | IC50 [1] [nM] | other results |
| --- | --- | --- |
| O=C(O)/C=C/CCCc1cccc2cncn12 | 4.8 |  |
| O=C(O)/C=C/CCCCCc1cccc2cncn12 | 40 |  |
| O=C(O)CCCCc1ccc2cncn2c1 | 3300 |  |
| Cc1ncc2cccc(CCCCCC(=O)O)n12 | 25000 |  |
| NC(=O)CCCCCc1cccc2cncn12 | 77 |  |
| C/C(=C\CCCCCc1cccc2cncn12)C(=O)O | 19 |  |
| CNC(=O)CCCCCc1cccc2cncn12 | 270 |  |
| O=C(O)CCCCc1cccc2cncn12 | 41 | logP [2]: 0.7 |
| CCCCCCCc1cccc2cncn12 | 3300 |  |
| O=C(O)CCCCc1ccn2cncc2c1 | 4700 |  |
| O=C(CCCCCc1cccc2cncn12)NO | 20 |  |
| O=C(O)CCCCCCc1cccc2cncn12 | 5.2 | logP [2]: 1.54 |
| CCOC(=O)CCCCCc1cccc2cncn12 | 330 |  |
| O=C(O)/C=C/C=C/c1cccc2cncn12 | 28 |  |
| O=C(O)CCCCc1cccn2cncc12 | 390 |  |
| O=C(O)CCCCCCCc1cccc2cncn12 | 21 | logP [2]: 2.01 |
| OCCCCCCc1cccc2cncn12 | 280 |  |
| CN(C)C(=O)CCCCCc1cccc2cncn12 | 550 |  |
| c1cc(CCCCc2nnn[nH]2)n2cncc2c1 | 11 |  |
| c1cc(CCCCCc2nnn[nH]2)n2cncc2c1 | 19 |  |
| N#CCCCCCc1cccc2cncn12 | 630 |  |
| O=C(O)CCCCCc1cccc2cncn12 [PIRMAGREL] |  | logP [2]: 1.1; IC50 [3]: 3.2 nM; IC50 [4]: 100000 nM; IC50 [5]: 10000 nM |
